Results: ChEMBL document CHEMBL5030521, “Design, Synthesis, and Characterization of Novel sn-1 Heterocyclic DAG-Lactones as PKC Activators” (J Med Chem, 2021)
The source made the active and inactive calls.

How the values were obtained:
[1] = target: T1, Protein kinase C alpha type (Homo sapiens, UniProt P17252); experiment: Displacement of [3H]-PDBu from recombinant human PKCalpha at 30 uM by scintillation counter method relative to control
Summary of the method: (§1)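 Competition of 2 nM [3H]PDBu by test ligand at a single fixed concentration (value in line); 50 mM Tris-HCl pH 7.4, 100 μg/mL porcine brain phosphatidylserine, 5 mg/mL bovine IgG, 0.003% Tx-100, 20 ng/tube enzyme; 0.1 mM Ca2+ for PKCα, 1 mM EGTA for PKCε. 5 min at 37 °C, PEG precipitation, bound and free counted separately; nonspecific with 10 μM cold PDBu; triplicates.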

[2] = target: T2, Protein kinase C epsilon type (Homo sapiens) (UniProt Q02156); experiment: Activation of GFP-fused PKCepsilon in HeLa cells assessed as translocation of PKCepsilon from cytosol to membrane measured after 30 mins by DAPI staining based fluorescence microscopy; assay type: subcellular
T2 sequence (whole entry): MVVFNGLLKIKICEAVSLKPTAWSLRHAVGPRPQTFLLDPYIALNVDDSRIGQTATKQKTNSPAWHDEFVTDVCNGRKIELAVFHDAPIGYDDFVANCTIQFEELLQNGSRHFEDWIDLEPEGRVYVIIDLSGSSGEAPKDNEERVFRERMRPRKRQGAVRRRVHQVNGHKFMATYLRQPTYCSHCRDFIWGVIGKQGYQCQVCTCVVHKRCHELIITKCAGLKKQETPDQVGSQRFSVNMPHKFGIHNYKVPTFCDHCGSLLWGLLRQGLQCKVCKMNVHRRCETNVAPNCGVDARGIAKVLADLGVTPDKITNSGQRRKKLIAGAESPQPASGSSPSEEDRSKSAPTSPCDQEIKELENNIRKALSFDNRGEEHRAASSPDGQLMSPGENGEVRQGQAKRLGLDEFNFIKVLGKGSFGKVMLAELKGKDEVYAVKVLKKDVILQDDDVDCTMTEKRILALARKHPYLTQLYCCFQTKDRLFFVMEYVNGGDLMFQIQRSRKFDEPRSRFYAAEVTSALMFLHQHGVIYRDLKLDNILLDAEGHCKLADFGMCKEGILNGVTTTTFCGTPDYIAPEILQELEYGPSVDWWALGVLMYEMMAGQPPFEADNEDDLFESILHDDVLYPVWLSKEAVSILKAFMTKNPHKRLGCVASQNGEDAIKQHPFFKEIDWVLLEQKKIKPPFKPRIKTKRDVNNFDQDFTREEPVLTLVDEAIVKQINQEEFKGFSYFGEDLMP
Summary of the method: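 HeLa cells transfected with pEGFP-N1-PKCε, plated on coverslips, serum-starved 24 h after 24 h, then treated 30 min; methanol-fixed, DAPI counterstained, imaged by fluorescence microscopy. Membrane/cytosol ratio from line intensity profiles across ~10–15 cells/group, operator blinded; mean ± SD; PMA 100 nM as control.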

[3] = target: T2, Protein kinase C epsilon type (Homo sapiens); experiment: Displacement of [3H]-PDBu from recombinant human PKCepsilon at 30 uM by scintillation counter method relative to control; summary of the method: as §1
[4] = target: T2, Protein kinase C epsilon type (Homo sapiens); experiment: Displacement of [3H]-PDBu from recombinant human PKCepsilon at 10 uM by scintillation counter method relative to control; summary of the method: as §1
[5] = target: T1, Protein kinase C alpha type; experiment: Displacement of [3H]-PDBu from recombinant human PKCalpha by scintillation counter method
Summary of the method: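 [3H]PDBu (2 nM) competition with increasing ligand in 50 mM Tris-HCl pH 7.4, 100 μg/mL porcine brain phosphatidylserine, 0.1 mM Ca2+ (PKCα), 5 mg/mL bovine IgG, 0.003% Triton X-100, 20 ng enzyme/tube; nonspecific with 10 μM PDBu. 37 °C 5 min, PEG precipitation, bound and free counted by scintillation. Triplicates; Ki from ID50; three experiments, mean ± SEM.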

[6] = target: T3, Protein kinase C epsilon type (Homo sapiens, UniProt Q02156); experiment: Displacement of [3H]-PDBu from recombinant human PKCepsilon by scintillation counter method
T3 sequence (Q02156 whole entry): T2 sequence (whole entry)
Summary of the method: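 PKCε with 2 nM [3H]PDBu plus increasing competitor concentrations, in 50 mM Tris-HCl pH 7.4, 100 μg/mL phosphatidylserine, 1 mM EGTA, 5 mg/mL bovine IgG, 0.003% Tx-100, 20 ng/tube enzyme; 37 °C 5 min, then PEG precipitation and counting of pellet and supernatant. Nonspecific binding from 10 μM unlabeled PDBu. Ki derived from competition-curve ID50; mean ± SEM of three experiments, triplicate points.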

A549 [7] = experiment: Induction of ruffle formation in human A549 cells transfected with PKCepsilon siRNA at 1 microM incubated for 30 mins using phalloidin-rhodamine staining based microscopic analysis; assay type: functional, cell-based
Summary of the method: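 A549 cells transfected with PKCε siRNA duplexes (two sequences) or nontarget control; 48 h later treated 1 μM for 30 min, formaldehyde-fixed, phalloidin-rhodamine stained; ruffle area/cell by intensity thresholding. Knockdown checked by Q-PCR mRNA and Western blot.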

[8] = target: T1, Protein kinase C alpha type; experiment: Activation of GFP-fused PKCalpha in HeLa cells assessed as […] from cytosol to membrane measured after 30 mins by DAPI staining based fluorescence microscopy; assay type: subcellular; settings: filed as activator
Summary of the method: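 HeLa cells (5 × 10^4) transfected with pEGFP-N1-PKCα or -PKCε, plated on coverslips; after 24 h serum-starved 24 h, then treated 30 min. Methanol-fixed, DAPI-counterstained, imaged by fluorescence microscopy. Line scans across cytoplasm (~10–15 cells/group) give membrane/cytosol fluorescence ratio; operator blinded; mean ± SD.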

A549 [9] = experiment: Induction of ruffle formation in human A549 cells at 1 microM incubated for 30 mins using phalloidin-rhodamine staining based microscopic analysis; assay type: functional, cell-based
Summary of the method: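 Serum-starved (24 h) A549 cells at low confluence on coverslips treated 30 min at 1 μM; fixed in 4% formaldehyde, F-actin stained with phalloidin-rhodamine, DAPI nuclei. Five random fields scored; ruffle area per cell by intensity thresholding.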

CC(C)=C1CC(CO)(Cn2nnc(-c3ccccc3)n2)OC1=O (centres undefined)
inhibition [1]: 23.5% | Activity [2]: inactive

CC(C)=C1CC(CO)(COc2cc(C)on2)OC1=O (centres undefined)
inhibition [1]: 31.3%

CC(C)=C1CC(CO)(Cn2cc(-c3ccc(C)cc3)nn2)OC1=O (centres undefined)
inhibition [1]: 11.7% | Activity [2]: inactive

CC(C)CC(C/C=C1\CC(CO)(Cn2nnc(-c3ccccc3)n2)OC1=O)CC(C)C (centres undefined)
inhibition [1]: 37.5% | inhibition [3]: 69.2%

Cc1ccc(-c2cn(CC3(CO)C/C(=C\CC(CC(C)C)CC(C)C)C(=O)O3)nn2)cc1 (centres undefined)
Activity [2]: inactive | inhibition [4]: 17%

Cc1cc(OCC2(CO)C/C(=C\CC(CC(C)C)CC(C)C)C(=O)O2)no1 (centres undefined)
Ki [5]: 79.3 nM | Ki [6]: 33.6 nM | Activity (A549 [7]): inactive

CCCCCCCCCCCCCC(=O)O[C@@H]1[C@@H](C)[C@@]2(O)[C@@H](C=C(CO)C[C@]3(O)C(=O)C(C)=C[C@@H]23)[C@@H]2C(C)(C)[C@]12OC(C)=O
Activity [2]: inactive | Activity [8]: Active

CC(C)CC(C/C=C1\CC(CO)(COC(=O)C(C)(C)C)OC1=O)CC(C)C (centres undefined)
Ki [5]: 23.6 nM | Ki [6]: 1.89 nM | fold change (FC) ([2]; filed as activator): 43 | Activity (A549 [9]): Active | Activity (A549 [7]): inactive
